pIC50: −log10 of the molar value.
Test system: L1210
Assay: Concentration required for 50% inhibition of cell growth (L1210 Leukemia)
Format: functional, cell-based
Settings: Mus musculus, read-out: pI50 (converted)
Procedure, shortened: (§1)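 L1210 cells in RPMI1640 with 10% fetal calf serum, seeded at (3–4) × 10⁴ cells/mL. Drug added to final 10⁻³ to 10⁻⁶ M, duplicates, with untreated and Me₂SO controls. Incubated at 37 °C in 5% CO₂, counted by Coulter counter.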

Compared with N/C(=N\O)N/N=C/c1ccc(OCc2ccccc2)cc1, Cc1ccc(S(=O)(=O)O)cc1.N#Cc1ccc(/C=N/N/C(N)=N/O)cc1 is 2.7-fold lower in IC50: 25.1 µM for the first, 9.33 µM for the second.

First: N/C(=N\O)N/N=C/c1cccnc1
Second: N/C(=N\O)N/N=C/c1cccc([N+](=O)[O-])c1
The IC50 of the first is 3-fold higher: 22.9 µM for the first, 7.59 µM for the second.

Compared with COc1ccc(OC)c(/C=N/N=C(\N)NO)c1.Cc1ccc(S(=O)(=O)O)cc1, Cc1ccc(S(=O)(=O)O)cc1.Cn1cccc1/C=N/N=C(\N)NO is 2.6-fold lower in IC50: 7.08 µM for the first, 2.69 µM for the second.

First: Cc1ccc(S(=O)(=O)O)cc1.N/C(=N\O)N/N=C/c1ccc2ccccc2n1
Second: Cc1ccc(S(=O)(=O)O)cc1.N/C(=N\O)N/N=C/c1nccc2ccccc12
The IC50 of the first is 2-fold higher: 6.76 µM for the first, 3.31 µM for the second.

Going from Cc1ccc(S(=O)(=O)O)cc1.N/C(=N\O)N/N=C/c1cc(Br)cc(Br)c1O to Cc1ccc(S(=O)(=O)O)cc1.N/C(=N\O)N/N=C/C1CC2C=CC1C2 (stereo not drawn), the IC50 falls from 16.6 µM to 10.7 µM (1.6-fold).

N/C(=N\O)N/N=C/c1ccc(C(F)(F)F)cc1 and N/C(=N\O)N/N=C/c1ccc(Cl)c([N+](=O)[O-])c1 are within 1.5-fold of each other in IC50: 9.12 µM for the first, 12.6 µM for the second.

CS(=O)(=O)Oc1cccc(/C=N/N=C(\N)NO)c1 and NC(=O)NO [HYDROXYUREA] are within 1.5-fold of each other in IC50: 14.8 µM for the first, 21.4 µM for the second.

Test system: L1210
Assay: Dose required for 50% inhibition of cell growth (L1210 Leukemia) calculated at 48 hours by using probit analysis.
Format: functional, Mus musculus
Settings: not given
Procedure, shortened: as §1

Cc1ccc(S(=O)(=O)O)cc1.N/C(=N\O)N/N=C/c1nccc2ccccc12 showed an ID50 of 3.3 µM.

Same assay, conditions: Mus musculus, L1210, 48 h; read-out: ID50 (the source's name)

Compared with N/C(=N\O)N/N=C/c1ccc(OCc2ccccc2)cc1, Cc1ccc(S(=O)(=O)O)cc1.N#Cc1ccc(/C=N/N/C(N)=N/O)cc1 is 0.43 log units higher in pIC50: 4.60 for the first, 5.03 for the second. The second is the more potent here.

Compared with N/C(=N\O)N/N=C/c1cccnc1, N/C(=N\O)N/N=C/c1cccc([N+](=O)[O-])c1 is 0.48 log units higher in pIC50: 4.64 for the first, 5.12 for the second.

First: COc1ccc(OC)c(/C=N/N=C(\N)NO)c1.Cc1ccc(S(=O)(=O)O)cc1
Second: Cc1ccc(S(=O)(=O)O)cc1.Cn1cccc1/C=N/N=C(\N)NO
The pIC50 of the first is 0.42 log units lower: 5.15 for the first, 5.57 for the second. The second is the more potent here.

First: Cc1ccc(S(=O)(=O)O)cc1.N/C(=N\O)N/N=C/c1ccc2ccccc2n1
Second: Cc1ccc(S(=O)(=O)O)cc1.N/C(=N\O)N/N=C/c1cc(Br)cc(Br)c1O
The pIC50 of the first is 0.39 log units higher: 5.17 for the first, 4.78 for the second. The first is the more potent here.

Cc1ccc(S(=O)(=O)O)cc1.N/C(=N\O)N/N=C/C1CC2C=CC1C2 (stereo not drawn) and N/C(=N\O)N/N=C/c1ccc(C(F)(F)F)cc1 are within 0.2 log units of each other in pIC50: 4.97 for the first, 5.04 for the second.

N/C(=N\O)N/N=C/c1ccc(Cl)c([N+](=O)[O-])c1 and CS(=O)(=O)Oc1cccc(/C=N/N=C(\N)NO)c1 are within 0.2 log units of each other in pIC50: 4.90 for the first, 4.83 for the second.

Molecule NC(=O)NO [HYDROXYUREA] has a pIC50 of 4.67.

Test system: not listed separately
Assay: Compound was evaluated for lethal dose in mice
Format: toxicity, organism-based
Settings: mouse, in vivo
Procedure, shortened: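 Swiss-Webster male mice, six per dose; compound suspended in 2.5% acacia in normal saline and injected intraperitoneally by body weight; vehicle-injected controls. LD50 calculated by probit analysis.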

Compared with Cc1ccc(S(=O)(=O)O)cc1.N#Cc1ccc(/C=N/N/C(N)=N/O)cc1, Cc1ccc(S(=O)(=O)O)cc1.Cn1cccc1/C=N/N=C(\N)NO is 2.1-fold higher in LD50: 156 mg/kg for the first, 322 mg/kg for the second.

Test system: Rous sarcoma virus
Assay: Compound was tested for percent inhibition against Rous sarcoma viral replication at 1e-6 M
Format: functional
Settings: not given
Procedure, shortened: (§2)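 Chick embryo cells at 5 × 10⁵ cells/60-mm dish, medium replaced with fresh Hams F10 medium plus drug solution and Rous sarcoma virus; control of medium plus virus only. On days 3 and 6, medium plus drug renewed; medium harvested two days later. Virus titer in harvests measured by drug-free focus assay on chick embryo fibroblasts and compared with control.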

COc1ccc(OC)c(/C=N/N=C(\N)NO)c1.Cc1ccc(S(=O)(=O)O)cc1 showed an Inhibition of 80%.

Test system: Rous sarcoma virus
Assay: Compound was tested for percent inhibition against Rous sarcoma viral replication at 2e-5 M
Format: functional
Settings: not given
Procedure, shortened: as §2

Cc1ccc(S(=O)(=O)O)cc1.N/C(=N\O)N/N=C/c1ccc2ccccc2n1 gave an Inhibition of 84%.

Test system: Rous sarcoma virus
Assay: Compound was tested for percent inhibition against Rous sarcoma viral replication at 3e-6M
Format: functional
Settings: not given
Procedure, shortened: as §2

Molecule Cc1ccc(S(=O)(=O)O)cc1.N/C(=N\O)N/N=C/c1nccc2ccccc12 has an Inhibition of 79%.

Test system: Rous sarcoma virus
Assay: Compound was tested for percent inhibition against Rous sarcoma viral replication at 7e-6M
Format: functional
Settings: not given
Procedure, shortened: as §2

For Cc1ccc(S(=O)(=O)O)cc1.N/C(=N\O)N/N=C/C1CC2C=CC1C2 (stereo not drawn), the Inhibition was 94%.

Test system: Rous sarcoma virus
Assay: Compound tested for its effect on Rous sarcoma viral replication and virus yield was determined at 1e-6 M
Format: functional
Settings: not given
Procedure, shortened: as §2

COc1ccc(OC)c(/C=N/N=C(\N)NO)c1.Cc1ccc(S(=O)(=O)O)cc1 gave a Virus yield of 31000 ffu ml-1.

Test system: Rous sarcoma virus
Assay: Compound tested for its effect on Rous sarcoma viral replication and virus yield was determined at 2e-5 M
Format: functional
Settings: not given
Procedure, shortened: as §2

In the case of Cc1ccc(S(=O)(=O)O)cc1.N/C(=N\O)N/N=C/c1ccc2ccccc2n1, the Virus yield was 25000 ffu ml-1.

Test system: Rous sarcoma virus
Assay: Compound tested for its effect on Rous sarcoma viral replication and virus yield was determined at 5e-6M
Format: functional
Settings: not given
Procedure, shortened: as §2

Work on Cc1ccc(S(=O)(=O)O)cc1.Cn1cccc1/C=N/N=C(\N)NO yielded a Virus yield of 90000 ffu ml-1.

Test system: Rous sarcoma virus
Assay: Compound tested for its effect on Rous sarcoma viral replication and virus yield was determined at 7e-6M
Format: functional
Settings: not given
Procedure, shortened: as §2

Molecule Cc1ccc(S(=O)(=O)O)cc1.N/C(=N\O)N/N=C/C1CC2C=CC1C2 (stereo not drawn) has a Virus yield of 9300 ffu ml-1.

Test system: Rous sarcoma virus
Assay: Inhibition of cell transformation by Rous Sarcoma virus
Format: functional
Settings: read-out: ID50 (the source's name)
Procedure, shortened: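 Chick embryo fibroblasts at 5 × 10⁵ cells/60-mm dish, given about 200 focus-forming units of Rous sarcoma virus with drug (final 10⁻³ to 10⁻⁶ M, up to 1% Me₂SO in stock) for 8-16 h at 37 °C. Agar overlay with drug for 4 days, then second overlay. Foci counted on days 7-10; % inhibition = (1 − T/C)×100, probit analysis.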

Going from N/C(=N\O)N/N=C/c1ccc(OCc2ccccc2)cc1 to Cc1ccc(S(=O)(=O)O)cc1.N#Cc1ccc(/C=N/N/C(N)=N/O)cc1, the pIC50 falls from 5.09 to 4.01 (1.08 log units). The first is the more potent here.

First: N/C(=N\O)N/N=C/c1cccnc1
Second: N/C(=N\O)N/N=C/c1cccc([N+](=O)[O-])c1
The pIC50 of the first is 0.36 log units lower: 4.09 for the first, 4.45 for the second. The second is the more potent here.

Compared with COc1ccc(OC)c(/C=N/N=C(\N)NO)c1.Cc1ccc(S(=O)(=O)O)cc1, Cc1ccc(S(=O)(=O)O)cc1.Cn1cccc1/C=N/N=C(\N)NO is 0.22 log units lower in pIC50: 5.57 for the first, 5.35 for the second. The first is the more potent here.

First: Cc1ccc(S(=O)(=O)O)cc1.N/C(=N\O)N/N=C/c1ccc2ccccc2n1
Second: Cc1ccc(S(=O)(=O)O)cc1.N/C(=N\O)N/N=C/c1nccc2ccccc12
The pIC50 of the first is 0.44 log units lower: 4.36 for the first, 4.80 for the second. The second is the more potent here.

Cc1ccc(S(=O)(=O)O)cc1.N/C(=N\O)N/N=C/c1cc(Br)cc(Br)c1O and N/C(=N\O)N/N=C/c1ccc(Cl)c([N+](=O)[O-])c1 are within 0.2 log units of each other in pIC50: 5.19 for the first, 5.02 for the second.

Compared with N/C(=N\O)N/N=C/c1ccc(C(F)(F)F)cc1, CS(=O)(=O)Oc1cccc(/C=N/N=C(\N)NO)c1 is 0.48 log units lower in pIC50: 4.93 for the first, 4.45 for the second.

Test system: Rous sarcoma virus
Assay: Compound was tested for percent inhibition against Rous sarcoma viral replication at 5e-6M
Format: functional
Settings: not given
Procedure, shortened: as §2

Molecule Cc1ccc(S(=O)(=O)O)cc1.Cn1cccc1/C=N/N=C(\N)NO has an Inhibition of 44%.

Test system: Rous sarcoma virus
Assay: Compound tested for its effect on Rous sarcoma viral replication and virus yield was determined at 3e-6M
Format: functional
Settings: not given
Procedure, shortened: as §2

Molecule Cc1ccc(S(=O)(=O)O)cc1.N/C(=N\O)N/N=C/c1nccc2ccccc12 has a Virus yield of 34000 ffu ml-1.

Test system: Mus musculus
Assay: Compound evaluated for % T/C of median survival time at 100 mg/kg against P388 leukemia in mice
Settings: not given

Cc1ccc(S(=O)(=O)O)cc1.N/C(=N\O)N/N=C/c1cc(Br)cc(Br)c1O gave a T/C of 140%.

Reference: ChEMBL document CHEMBL1122918, “Optimization of the Schiff bases of N-hydroxy-N'-aminoguanidine as anticancer and antiviral agents” (J Med Chem, 1985)
